Data set [1] addresses Somatostatin receptor type 4 (Homo sapiens, UniProt P31391). The data set can be described thus: Tested for inhibition of radioligand binding to cloned somatostatin receptor hSSTR4.
The species named for a further data set is Rattus norvegicus. The data set can be described thus: Tested for inhibition of growth hormone (GH)release from primary cultures of male rat anterior pituitary cells. The class given is functional, cell-based. Conditions: Pituitary gland cell.
In data set [2] the target is Somatostatin receptor type 3 (Mus musculus, UniProt P30935). Kind of data set: Tested for inhibition of radioligand binding to cloned somatostatin receptor mSSTR3.
Data set [3] concerns the target Somatostatin receptor type 2 (Mus musculus, UniProt P30875). The data set can be described thus: Tested for inhibition of radioligand binding to cloned somatostatin receptor mSSTR2b.
Data set [4] addresses Somatostatin receptor type 5 (Homo sapiens, UniProt P35346). Kind of data set: Tested for inhibition of radioligand binding to cloned somatostatin receptor hSSTR5.
For data set [5], the target named is T1, Somatostatin receptor type 5 (Rattus norvegicus, UniProt P30938).
T1 sequence (P30938 whole entry): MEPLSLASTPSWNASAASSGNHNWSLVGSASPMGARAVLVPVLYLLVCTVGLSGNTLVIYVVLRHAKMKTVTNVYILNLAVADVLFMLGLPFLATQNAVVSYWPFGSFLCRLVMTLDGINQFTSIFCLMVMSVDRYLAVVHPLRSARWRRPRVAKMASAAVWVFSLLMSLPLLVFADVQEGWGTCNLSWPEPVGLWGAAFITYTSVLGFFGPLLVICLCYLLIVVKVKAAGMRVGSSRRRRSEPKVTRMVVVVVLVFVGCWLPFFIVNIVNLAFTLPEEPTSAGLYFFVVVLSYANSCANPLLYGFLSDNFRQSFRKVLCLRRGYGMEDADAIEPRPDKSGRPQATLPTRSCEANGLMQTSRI
Kind of data set: Tested for inhibition of radioligand binding to cloned somatostatin receptor rSSTR5.

Data set [6] in a line: half-life of compound. The class given is ADME. The procedure, abridged:
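Aliquots taken at 5, 15, 30, 45, 60 and 90 min were quenched in ice-cold 1 M acetic acid and centrifuged. Remaining peptide was measured by microbore RP-HPLC at 216 nm against homogenate calibration. A pseudo-first-order exponential fit gave k, and half-life = 0.693/k.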

The record followed here is ChEMBL document CHEMBL1130347, “Lanthionine-somatostatin analogs: synthesis, characterization, biological activity, and enzymatic stability studies” (J Med Chem, 1997).

Bridge positions count the residues as written; N and C are the ends. Square brackets hold non-standard residues; d marks the D form. Peptide text beside a SMILES is read from it. * marks the point of attachment. Threoninol(2S,3R) = C[C@@H](O)[C@H](CO)N*

A word on the IC50: it is the point on the concentration scale where inhibition reaches its midpoint. Low values mean higher potency, high ones lower potency. Broadly, the half-life is the time needed for the level to fall by half in the phase considered.

Chain of Somatostatin receptor type 4 (P31391 whole entry): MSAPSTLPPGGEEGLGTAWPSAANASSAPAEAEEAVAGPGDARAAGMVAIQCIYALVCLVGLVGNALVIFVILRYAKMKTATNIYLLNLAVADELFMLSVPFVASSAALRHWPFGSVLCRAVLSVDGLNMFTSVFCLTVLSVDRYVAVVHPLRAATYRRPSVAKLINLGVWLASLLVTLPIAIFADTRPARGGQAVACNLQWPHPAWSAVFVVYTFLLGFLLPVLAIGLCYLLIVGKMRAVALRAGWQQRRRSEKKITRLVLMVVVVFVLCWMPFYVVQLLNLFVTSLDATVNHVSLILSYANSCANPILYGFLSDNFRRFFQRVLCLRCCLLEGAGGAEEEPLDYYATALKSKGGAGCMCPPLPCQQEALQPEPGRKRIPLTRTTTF
Chain of Somatostatin receptor type 2 (P30875 whole entry): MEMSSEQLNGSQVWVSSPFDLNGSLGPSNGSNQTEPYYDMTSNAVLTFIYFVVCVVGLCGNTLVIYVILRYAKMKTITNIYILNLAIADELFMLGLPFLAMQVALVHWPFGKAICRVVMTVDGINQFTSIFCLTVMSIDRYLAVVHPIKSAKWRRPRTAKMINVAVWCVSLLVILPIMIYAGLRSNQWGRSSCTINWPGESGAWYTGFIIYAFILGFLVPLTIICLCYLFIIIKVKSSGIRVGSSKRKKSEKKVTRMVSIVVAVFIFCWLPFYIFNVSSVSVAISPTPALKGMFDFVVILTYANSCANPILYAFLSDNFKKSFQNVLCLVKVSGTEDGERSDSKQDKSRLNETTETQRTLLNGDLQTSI
Chain of Somatostatin receptor type 3 (P30935 whole entry): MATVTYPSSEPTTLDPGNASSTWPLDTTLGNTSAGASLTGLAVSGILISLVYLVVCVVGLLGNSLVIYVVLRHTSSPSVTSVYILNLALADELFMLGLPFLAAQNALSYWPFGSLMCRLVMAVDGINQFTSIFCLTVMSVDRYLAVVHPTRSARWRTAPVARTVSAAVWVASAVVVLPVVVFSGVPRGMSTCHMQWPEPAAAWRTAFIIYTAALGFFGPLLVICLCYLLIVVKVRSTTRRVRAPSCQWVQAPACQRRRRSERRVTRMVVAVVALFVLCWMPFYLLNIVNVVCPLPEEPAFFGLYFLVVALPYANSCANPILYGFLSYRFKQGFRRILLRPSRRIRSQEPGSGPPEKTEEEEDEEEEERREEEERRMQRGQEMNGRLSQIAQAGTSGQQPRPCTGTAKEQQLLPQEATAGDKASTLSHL
Chain of Somatostatin receptor type 5 (Homo sapiens, UniProt P35346) (P35346 whole entry): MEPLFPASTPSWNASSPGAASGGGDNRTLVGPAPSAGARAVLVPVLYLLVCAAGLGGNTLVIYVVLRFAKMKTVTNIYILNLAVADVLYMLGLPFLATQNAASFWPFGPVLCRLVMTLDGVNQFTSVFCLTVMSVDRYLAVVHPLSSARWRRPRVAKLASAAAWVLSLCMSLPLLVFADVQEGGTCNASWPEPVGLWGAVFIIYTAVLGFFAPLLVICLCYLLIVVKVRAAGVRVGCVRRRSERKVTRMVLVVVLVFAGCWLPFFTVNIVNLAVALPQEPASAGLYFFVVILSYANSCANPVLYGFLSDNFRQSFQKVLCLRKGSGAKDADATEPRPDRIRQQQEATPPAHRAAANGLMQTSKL

Regarding `C[C@@H](O)[C@@H]1NC(=O)[C@H](CCCCN)NC(=O)[C@@H](Cc2c[nH]c3ccccc23)NC(=O)[C@H](Cc2ccccc2)NC(=O)[C@@H](NC(=O)[C@H](N)Cc2ccccc2)CSC[C@@H](C(=O)O)NC1=O`, the IC50 (in data set [1]; in the data set listed under Rattus norvegicus; in data set [2]; in data set [3]) was over 1000 nM each time.
For the compound `C[C@@H](O)[C@H](NC(=O)[C@@H]1CSC[C@H](NC(=O)[C@H](N)Cc2ccccc2)C(=O)N[C@@H](Cc2ccccc2)C(=O)N[C@H](Cc2c[nH]c3ccccc23)C(=O)N[C@@H](CCCCN)C(=O)N[C@@H]([C@@H](C)O)C(=O)N1)C(N)=O` [listing 1 of 2 here], the half-inhibitory concentration (IC50) in data set [4] is 4.92 nM. This counts as single-digit nanomolar.
For `C[C@@H](O)[C@@H]1NC(=O)[C@H](CCCCN)NC(=O)[C@@H](Cc2c[nH]c3ccccc23)NC(=O)[C@H](Cc2ccccc2)NC(=O)[C@@H](N)CSC[C@@H](C(=O)O)NC1=O` [listing 1 of 2 here], the IC50 in data set [1], in data set [2] and in data set [3] was over 1000 nM throughout.
Regarding `C[C@@H](O)[C@H](NC(=O)[C@@H]1CSC[C@@H](NC(=O)[C@H](N)Cc2ccccc2)C(=O)N[C@H](Cc2ccccc2)C(=O)N[C@@H](Cc2c[nH]c3ccccc23)C(=O)N[C@H](CCCCN)C(=O)N[C@@H]([C@@H](C)O)C(=O)N1)C(N)=O`, the IC50 in the data set filed under Rattus norvegicus is 70 nM.
`C[C@@H](O)[C@H]1NC(=O)[C@H](CCCCN)NC(=O)[C@@H](Cc2c[nH]c3ccccc23)NC(=O)[C@H](Cc2ccccc2)NC(=O)[C@@H](NC(=O)[C@@H](N)Cc2ccccc2)CSSC[C@H](C(=O)O)NC1=O`: the IC50 in data set [1] and in data set [2] was over 1000 nM in each case.
In the case of `C[C@@H](O)[C@H](NC(=O)[C@@H]1CSC[C@H](NC(=O)[C@H](N)Cc2ccccc2)C(=O)N[C@@H](Cc2ccccc2)C(=O)N[C@H](Cc2c[nH]c3ccccc23)C(=O)N[C@@H](CCCCN)C(=O)N[C@@H]([C@@H](C)O)C(=O)N1)C(N)=O` [listing 2 of 2 here], the concentration for half-maximal inhibition (IC50) is over 1000 nM in data set [1], over 1000 nM in data set [2] and 16.6 nM in data set [3].
On to `C[C@@H](O)[C@H](CO)NC(=O)[C@@H]1CSSC[C@H](NC(=O)[C@H](N)Cc2ccccc2)C(=O)N[C@@H](Cc2ccccc2)C(=O)N[C@H](Cc2c[nH]c3ccccc23)C(=O)N[C@@H](CCCCN)C(=O)N[C@@H]([C@@H](C)O)C(=O)N1` (H-[dF]CF[dW]KTC-{Threoninol(2S,3R)}; disulfide 2-7), for which the IC50 came out at 1.04 nM in data set [5], 0.52 nM in the data set filed under Rattus norvegicus, 3 nM in data set [2] and 0.28 nM in data set [3]. For the same compound, the half-life in data set [6] was 12.5 h.
On to `C[C@H](N)C(=O)NCC(=O)N[C@H]1CSSC[C@@H](C(=O)O)NC(=O)[C@H](CO)NC(=O)[C@H]([C@@H](C)O)NC(=O)[C@H](Cc2ccccc2)NC(=O)[C@H]([C@@H](C)O)NC(=O)[C@H](CCCCN)NC(=O)[C@H](Cc2c[nH]c3ccccc23)NC(=O)[C@H](Cc2ccccc2)NC(=O)[C@H](Cc2ccccc2)NC(=O)[C@H](CC(N)=O)NC(=O)[C@H](CCCCN)NC1=O` [SOMATOSTATIN], for which inhibition in the data set filed under Rattus norvegicus was half-maximal at 0.52 nM (IC50). That is a sub-nanomolar value.
On to `C[C@@H](O)[C@H]1NC(=O)[C@H](CCCCN)NC(=O)[C@@H](Cc2c[nH]c3ccccc23)NC(=O)[C@H](Cc2ccccc2)NC(=O)[C@@H](N)CSC[C@H](C(=O)O)NC1=O`, for which the IC50 in data set [5] amounted to 500 nM.
Consider `C[C@@H](O)[C@@H]1NC(=O)[C@H](CCCCN)NC(=O)[C@@H](Cc2c[nH]c3ccccc23)NC(=O)[C@H](Cc2ccccc2)NC(=O)[C@@H](NC(=O)[C@H](N)Cc2ccccc2)CSSC[C@@H](C(=O)O)NC1=O`, for which, in data set [3], the 50% inhibitory concentration (IC50) was found to be 13.6 nM.
In turn, `C[C@@H](O)[C@@H]1NC(=O)[C@H](CCCCN)NC(=O)[C@@H](Cc2c[nH]c3ccccc23)NC(=O)[C@H](Cc2ccccc2)NC(=O)[C@@H](N)CSC[C@@H](C(=O)O)NC1=O` [listing 2 of 2 here] showed an IC50 in the data set filed under Rattus norvegicus of over 1000 nM.
